Results from ChEMBL document CHEMBL1157849, “The influence of the aziridinyl substituent of benzimidazoles and benzimidazolequinones on toxicity towards normal and Fanconi anaemia cells” (Eur J Med Chem, 2010).
The source made the active and inactive calls. The rule behind the calls is not given here.

What was measured:
[1] = Cytotoxicity against human GM00637 cells after 24 hrs by MTT assay; format: cell-based; settings: GM00637, 24 h
How it was run: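 Cells seeded at 10,000 per well and left 48 h to adhere, then exposed to test solutions in DMSO (2.5% final) for 24 h at 37 °C under humidified 5% CO₂. MTT read-out at 550 nm with 690 nm reference. Viability is expressed as percent of DMSO-only control. IC50 is the concentration reducing mean viability to 50% of control, estimated by nonlinear regression of dose-response curves.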

PD20i = assay: Cytotoxicity against FANCD2-deficient human PD20i cells at 0.001 uM after 24 hrs by MTT assay; format: functional, cell-based
How it was run: (§1)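 PD20i and PD20:RV human fibroblasts grown in alpha-MEM with 15% uninactivated FBS, penicillin–streptomycin, 2 mM L-glutamine, 37 °C, 5% CO₂. Cells seeded at 10,000/well, both lines in parallel on the same plate, adhered 48 h. Compound added in DMSO (2.5% final), 24 h at 37 °C. MTT read at 550 nm (690 nm reference). Viability as % of DMSO-only control, mean of at least three independent experiments.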

Homo sapiens = species on record: Homo sapiens; assay: Cytotoxicity against wild type FANCD2 expressing human PD20:RV cells at 0.001 uM after 24 hrs by MTT assay; format: functional, cell-based; how it was run: as §1

Row | SMILES | IC50 [1] | Activity (PD20i) | Activity (Homo sapiens)
1 | O=C1C(N2CC2)=CC(=O)c2c1nc1n2CCCCC1 | 560 nM | – | –
2 | COC1=CC(=O)c2c(nc3n2CCC3)C1=O | 360 nM | inactive | –
3 | COC1=CC(=O)c2c(nc3n2CCCC3)C1=O | > 1500 nM | – | –
4 | O=C1C(N2CC2)=CC(=O)c2c1nc1n2CCC1 | 290 nM | Active | Active
5 | CO[C@@]12[C@H](COC(N)=O)C3=C(C(=O)C(C)=C(N)C3=O)N1C[C@@H]1N[C@@H]12 [MITOMYCIN] | 900 nM | – | –
6 | COC1=CC(=O)c2c(nc3n2CCCCC3)C1=O | > 1500 nM | – | –
7 | CCn1cnc2c(OC)ccc(OC)c21 | > 10000 nM | – | –
8 | CCn1cnc2c1C(=O)C=CC2=O | 580 nM | – | –
9 | O=C1C(N2CC2)=CC(=O)c2c1nc1n2CCCC1 | 1060 nM | – | –
10 | COc1ccc(OC)c2c1ncn2C[C@@H]1CN1C(c1ccccc1)(c1ccccc1)c1ccccc1 (stereo not given in full) | 1260 nM | – | –
11 | O=C1C=CC(=O)c2c1ncn2C[C@@H]1CN1C(c1ccccc1)(c1ccccc1)c1ccccc1 (stereo not given in full) | 150 nM | Active | –
